CHRM4 agonist: agonists of human muscarinic M4 receptor (CHRM4). P08173. CHO-K1 hM4/Gqi5, Fluo-8 calcium fluorescence; vehicle 0%, full acetylcholine response 100%. activation, % at 3 µM. 360,000 compounds, 0.14% hits. AID 624127;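 active means activation above the run mean over all test wells plus 3 SD, cut at about 32% in these data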;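 further: peak over basal fluorescence ratio per well then scaled between controls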
CHRM4 PAM: positive allosteric modulators of human muscarinic M4 receptor; P08173; CHO-K1 hM4/Gqi5, Fluo-8 calcium fluorescence, ACh EC20; 0% = ACh EC20, 100% = maximal ACh; activation, % at 3 µM; 360,000 compounds, 0.4% hits;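 active means activation above its plate's cutoff, the mean activation of sample wells plus 3 SD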
TAAR1 agonist: human TAAR1 agonism; Q96RJ0; CHO RD-HGA16 TAAR1, Fluo-8 calcium fluorescence; vehicle wells 0%, saturating PEA agonist 100%; activation, % at 3 µM; 360,000 compounds, 0.99% hits;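 active means activation above the mean activation of all test compounds in the run plus 3 SD, cut at about 38% in these data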
Target sequence (Q96RJ0 whole entry, looked up): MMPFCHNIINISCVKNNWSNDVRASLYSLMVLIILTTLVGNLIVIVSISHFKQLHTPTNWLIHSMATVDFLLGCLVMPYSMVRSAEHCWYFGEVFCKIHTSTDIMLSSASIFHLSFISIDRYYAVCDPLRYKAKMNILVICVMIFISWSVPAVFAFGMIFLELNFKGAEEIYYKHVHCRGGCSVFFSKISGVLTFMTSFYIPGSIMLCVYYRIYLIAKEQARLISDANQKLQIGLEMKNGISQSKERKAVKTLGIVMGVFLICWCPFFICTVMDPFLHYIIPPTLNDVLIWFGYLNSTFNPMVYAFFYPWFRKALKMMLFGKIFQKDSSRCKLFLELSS
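Assay system – CHO-derived RD-HGA16 cells with stable Gα16 and human TAAR1 · Compound dosing – one-point dosing at 3 µM (nominal) · Incubation – 17-24 h seeding, 75 min 37 °C dye, 30 min RT · Measured by – kinetic Fluo-8 calcium fluorescence · Control set – DMSO vehicle as 0%, PEA at EC100 as 100% · Repeats – single well for each compound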
M4 antag: antagonists of human muscarinic M4 receptor (CHRM4) | 360,000 compounds, 0.73% hits | inhibition, % at 3 µM | P08173 | CHO-hM4 cells, ACh EC80, Fluo-8 calcium fluorescence;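 active means inhibition above its plate's cutoff, the mean inhibition of sample wells plus 3 SD, cut at about 27% in these data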
TAAR1 antagonist: antagonists of human TAAR1; AID 624466; 360,000 compounds, 1.5% hits; CHO RD-HGA16 TAAR1, Fluo-8 calcium fluorescence, antagonist; inhibition, % at 3 µM;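 active means inhibition above a per-plate cutoff, the mean inhibition of test compounds on that plate plus 3 SD, cut at about 49% in these data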
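Material: RD-HGA16 CHO cells with stable hTAAR1 and Gα16; Dosing: single nominal final test compound concentration of 3 µM; Schedule: seeding 17-24 h prior, 75-min 37 °C, 30-min RT dye loading; Detection: kinetic Fluo-8 calcium fluorescence measurement; Measure: % inhibition from peak post-agonist over basal fluorescence ratio; Benchmarks: vehicle and agonist controls.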
TAAR1 ag conf: confirmation of human TAAR1 agonists; shares compounds with TAAR1 agonist; CHO RD-HGA16 TAAR1, Fluo-8 calcium fluorescence; scaled: DMSO 0%, maximal phenethylamine 100%; activation, % at 3 µM; 2,400 compounds, 82% hits; AID 651783;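 active means activation above a cutoff set at the run's mean compound activation plus 3 SD, cut at about 39% in these data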
Ga16 nonsel ag: nonselective agonist in parental cells, TAAR1 agonist counter-screen. activation, % at 3 µM. AID 651787. 2,400 compounds, 50% hits. CHO-Ga16 parental, Fluo-8 calcium fluorescence; normalized to maximal ATP response, DMSO zero. shares compounds with TAAR1 agonist;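 active means activation above the run cutoff, the mean activation over all tested wells plus 3 SD, cut at about 12% in these data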
TAAR1 desensitize: human TAAR1 agonist that also desensitizes the receptor | shares compounds with TAAR1 agonist | CHO RD-HGA16 hTAAR1, Fluo-8 calcium, beta-PEA response inhibition | inhibition, % at 3 µM | 2,400 compounds, 46% hits;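 active means inhibition above the run cutoff, the mean inhibition of all test compounds plus 3 SD, cut at about 49% in these data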;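 further: beta-PEA stimulus applied at its EC80; loss of beta-PEA calcium signal after compound pretreatment read as receptor desensitization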
Ga16 antag count: counter-screen for TAAR1 agonists: nonselective Ga16 antagonists; inhibition, % at 3 µM; shares compounds with TAAR1 agonist; AID 651952; 2,400 compounds, 39% hits; CHO-Ga16 ATP-induced calcium, Fluo-8 fluorescence;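 active means inhibition above the plate's mean compound inhibition plus 3 SD, computed per plate, cut at about 22% in these data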
Large screens that a line does not name were inactive (follow-up assays come after a bar, where shown). Compounds with a hit are over-represented: about 3% of the library has one in this group of screens.

O=C(O)/C=C/C(=O)NCCc1ccccc1	TAAR1 agonist 117.7, TAAR1 antagonist 79.7 | TAAR1 ag conf 105.1 | Ga16 nonsel ag inactive | TAAR1 desensitize 98.2 | Ga16 antag count inactive
Cc1cc(SCC(N)=O)nc(SCC(=O)c2ccccc2)n1	none
COc1cccc(-c2nc(CS(=O)CC(=O)NCCc3ccccc3)c(C)o2)c1 (stereo unspecified)	TAAR1 agonist 48.9 | TAAR1 ag conf 51.5 | Ga16 nonsel ag inactive | TAAR1 desensitize inactive | Ga16 antag count inactive
CCCNC(=O)c1cc(S(=O)(=O)N2CCC3(CC2)OCCO3)ccc1F	none
COc1ccc(C2=Nc3ccccc3N(C(=O)c3cc(Cl)cc(Cl)c3)C2C(=O)NCc2ccccc2)cc1 (stereo unspecified)	none
CCCc1c(-c2ccc(F)cc2)ncn1Cc1ccccc1OC	none
CCCCn1c(N)c(N(CC(C)C)C(=O)CC(NC(=O)c2ccccc2Cl)c2ccccc2)c(=O)[nH]c1=O (stereo unspecified)	none
COCCCNC(=O)CCS(=O)(=O)Cc1ccc(C)cc1	none
Cc1ccc(NS(=O)(=O)c2ccc(C(=O)N3CC(C)CC(C)C3)cc2)cc1 (stereo unspecified)	CHRM4 agonist 107, TAAR1 agonist 141, M4 antag 35, TAAR1 antagonist 102 | TAAR1 ag conf 128 | Ga16 nonsel ag 91 | TAAR1 desensitize 106 | Ga16 antag count 89
CC1CCN(C(=O)c2ncn3c2C(=O)NC[C@H]3C)CC1	none (no result: CHRM4 agonist, CHRM4 PAM, M4 antag)
COc1ccc(NC(=O)COC(=O)c2cc(C)oc2C)c([N+](=O)[O-])c1	TAAR1 agonist 62, TAAR1 antagonist 58 | TAAR1 ag conf inactive | Ga16 nonsel ag inactive | TAAR1 desensitize inactive | Ga16 antag count inactive
COc1ccc(C2=CC(c3ccco3)n3ncnc3N2)cc1 (stereo unspecified)	none (no result: TAAR1 agonist, TAAR1 antagonist)
CCC(=O)NC(C)C(c1cccs1)N1CCOCC1 (stereo unspecified)	none
C[C@H](O)[C@@H]1C(=O)N2CCc3c([nH]c4ccccc34)[C@@H]2C[C@@H]1N(C)C(=O)Nc1ccc(Br)cc1	none (no result: CHRM4 agonist, CHRM4 PAM, M4 antag)
Cc1cc(C(=O)c2ccccc2)c(NC(=O)CCl)s1	none
CC(=O)Nc1ccc2c(=O)n(-c3ccccc3)sc2c1	TAAR1 agonist 83.1, TAAR1 antagonist 68.6 | TAAR1 ag conf 131.4 | Ga16 nonsel ag 51.4 | TAAR1 desensitize 101.8 | Ga16 antag count 51.7
O=C(NCc1ccccc1)N1CCN(c2ccc(Cl)c(Cl)c2)CC1	TAAR1 agonist 95, TAAR1 antagonist 101 | TAAR1 ag conf inactive | Ga16 nonsel ag inactive | TAAR1 desensitize inactive | Ga16 antag count 36
Cc1c(CNCCc2ccccc2Cl)c(C(=O)O)c(C)n1-c1ccccc1	TAAR1 agonist 90, TAAR1 antagonist 65 | TAAR1 ag conf 92 | Ga16 nonsel ag 25 | TAAR1 desensitize 74 | Ga16 antag count inactive
CN(C)CCOC1(Cc2ccc(F)cc2)CCC(C(C)(C)C)CC1 (stereo unspecified)	TAAR1 agonist 56 | TAAR1 ag conf 51 | Ga16 nonsel ag 34 | TAAR1 desensitize inactive | Ga16 antag count 23
C[C@H](CO)N1C[C@H](C)[C@H](CN(C)Cc2cccc(F)c2)Oc2ncc(C3=CCCC3)cc2C1=O	none (no result: CHRM4 agonist, CHRM4 PAM, M4 antag)
N/C(Cc1cccc2ccccc12)=N\OC(=O)c1ccc(Br)o1	TAAR1 agonist 91 (no result: CHRM4 agonist, CHRM4 PAM, M4 antag) | TAAR1 ag conf 89 | Ga16 nonsel ag inactive | TAAR1 desensitize 80 | Ga16 antag count inactive
Cc1cc(/C=C2\SC(=O)NC2=O)c(C)n1-c1ccc(N2CCOCC2)cc1	TAAR1 agonist 60 | TAAR1 ag conf 70 | Ga16 nonsel ag 34 | TAAR1 desensitize inactive | Ga16 antag count 24
CCOc1ccc(-c2c(C(=O)N/N=C(\C)c3ccco3)nnn2-c2nonc2N)cc1	TAAR1 agonist 115.0 | TAAR1 ag conf 101.3 | Ga16 nonsel ag 66.6 | TAAR1 desensitize inactive | Ga16 antag count inactive
O=C(Nc1ccnn1C1CCN(Cc2cc3ccccc3[nH]2)CC1)C1CCOC1 (stereo unspecified)	TAAR1 agonist 57.5, TAAR1 antagonist 82.6 | TAAR1 ag conf inactive | Ga16 nonsel ag 23.3 | TAAR1 desensitize 63.0 | Ga16 antag count 66.1
N#C/C(=C\c1cccs1)C(=O)c1ccccc1Cl	TAAR1 agonist 59, TAAR1 antagonist 54 (no result: CHRM4 agonist, CHRM4 PAM, M4 antag) | TAAR1 ag conf 53 | Ga16 nonsel ag 33 | TAAR1 desensitize 72 | Ga16 antag count 59
Cc1nc2c(c(=O)c3ccccc3n2C)c(=O)n1C1CCCCCC1	TAAR1 agonist 50 | TAAR1 ag conf 56 | Ga16 nonsel ag 51 | TAAR1 desensitize inactive | Ga16 antag count inactive
CCN1CCN(c2ncnc3c2cnn3-c2ccccc2)CC1	none
Fc1ccc2cc(C3=CCCCC3)ncc2c1	none (no result: CHRM4 agonist, CHRM4 PAM, M4 antag)
Cn1sc2ccccc2c1=O	TAAR1 agonist 46.0 | TAAR1 ag conf inactive | Ga16 nonsel ag 26.1 | TAAR1 desensitize inactive | Ga16 antag count inactive
CCCCCCCCN1C(=O)[C@H](CC(=O)NCCc2ccccc2OC)C[C@@]2(C(=O)OC)CCCCC=C12	TAAR1 agonist 51 | TAAR1 ag conf 81 | Ga16 nonsel ag inactive | TAAR1 desensitize 65 | Ga16 antag count inactive
CCN(CC)C(=O)Oc1nnc(SC(C)C)n1-c1ccc(Cl)c(Cl)c1	TAAR1 agonist 44.9 | TAAR1 ag conf inactive | Ga16 nonsel ag 13.9 | TAAR1 desensitize inactive | Ga16 antag count inactive
COc1cc(CN2C[C@@H](CO)O[C@@H](n3cnc4c(NCc5ccc(F)cc5)ncnc43)C2)cc(OC)c1OC	none
COc1ccc(C(c2nnnn2C2CCCC2)N2CCc3ccccc3C2)cc1OC (stereo unspecified)	none
COc1cccc(-c2c(C(=O)N/N=C(\C)c3cccs3)nnn2-c2nonc2N)c1	TAAR1 agonist 140.3, TAAR1 antagonist 86.9 | TAAR1 ag conf 115.0 | Ga16 nonsel ag 83.9 | TAAR1 desensitize 77.9 | Ga16 antag count 27.6
Cc1onc(C(=O)Nc2cccc(C(F)(F)F)c2)c1[N+](=O)[O-]	none
Cc1ccccc1CCN(C(=O)c1csnn1)C(C(=O)NC1CCCC1)c1ccco1 (stereo unspecified)	TAAR1 agonist 46 | TAAR1 ag conf 70 | Ga16 nonsel ag inactive | TAAR1 desensitize inactive | Ga16 antag count inactive
CCOc1ccccc1C(=O)N[C@H](C(=O)Nc1nc2c(s1)CCCC2)C(C)C	TAAR1 agonist 46 | TAAR1 ag conf 41 | Ga16 nonsel ag 13 | TAAR1 desensitize inactive | Ga16 antag count inactive

Assay outcomes deposited in PubChem BioAssay by The Scripps Research Institute Molecular Screening Center.
